The record followed here is ChEMBL document CHEMBL1143764, “Cyclic and dimeric gluten peptide analogues inhibiting DQ2-mediated antigen presentation in celiac disease” (Bioorg Med Chem, 2007).

Calls of active or inactive are those of the source. The calls are words filed in the database; no cut-off is given here. *1 amine or outer side, *2 acyl side, *3 side chain or, on linkers, in order; H or OH if unused. Where a SMILES comes first, the peptide text is derived from it. Bridges are numbered along the chain shown (N, C = ends). Side-chain parts run from the residue outwards. [ ]: non-standard residue; d: D form. The star is where a group is joined. N(prolylmethyl)Phe = O=C(CN([C@@H](Cc1ccccc1)C(=O)[*:2])[*:1])[C@@H]1CCCN1[*:3]; X1 = O=C(CCCOCCOCCOCCOCCOCCC(=O)NCCOCCOCC(=O)[*:1])NCCOCCOCC(=O)[*:2]; X2 = O=C(CCOCCOCCOCCOCCOCCOCCOCCOCCOCCOCCOCCC(=O)[*:2])[*:1]; 5FAM = O=C1OC2(c3ccc(O)cc3Oc3cc(O)ccc32)c2ccc(C(=O)*)cc21; X3 = O=C(CCOCCOCCOCCOCCOCCOCCOCCC(=O)[*:2])[*:1]

Experiment [1] can be described thus: Binding affinity to DQ2. Set-up: species or system Homo sapiens. A digest of the protocol: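 Competition binding: 125I-labeled indicator peptide (30,000 cpm; 1–5 nM) plus graded unlabeled peptide incubated overnight with 70–200 nM DQ2 at 37°C, pH 5.2, with protease inhibitor cocktail. Bound separated from free on Sephadex G-50 spin columns; radioactivity counted; IC50 as competitor level halving indicator binding, from three 3-fold titration experiments.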

The next experiment deals with T-cell. Description: Inhibition of P28 TCL2 T cell proliferation assessed as incorporation of [3H]-thymidine in presence of 10 uM antigen peptide. Format: functional, cell-based. The note with it: Homo sapiens. A digest of the protocol:
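HLA-DR3/DQ2 homozygous EBV B-lymphoblastoid cells (VAVY or CD114), fixed with 1% paraformaldehyde or 0.05% glutaraldehyde, peptide-loaded overnight at 2×10^6 cells/ml. Next day at 1×10^6/ml, duplicates, mixed with equal volume of P28 TCL2 T cells; 37°C, 5% CO2, 48 h. [3H]thymidine added, further 12–16 h, scintillation counting.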

The species named for the next experiment is Homo sapiens. Description: Binding affinity to recombinant DQ2 at pH 7.3 by fluorescent-conjugated peptide exchange assay. A digest of the protocol:
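Recombinant soluble DQ2 with N-terminally fused gliadin epitope, cleaved with ~2% w/w thrombin in PBS pH 7.3, 0°C, 2 h. 4.7 μM DQ2 with 0.185 μM fluorescein-labeled peptide (25:1), 37°C, 5 h, final pH 7.3. HPSEC with fluorescence (ex 495/em 520 nm); bound peptide as percent of total; mean of two experiments.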

A word on the IC50: it is the concentration that inhibits the measured activity by half. Read a high IC50 as lower potency. In the case of `CC(C)C[C@H](NC(=O)c1ccc2c(c1)C(=O)OC21c2ccc(O)cc2Oc2cc(O)ccc21)C(=O)N[C@@H](CCC(=O)O)C(=O)N[C@@H](CC(C)C)C(=O)N[C@@H](CCC(N)=O)C(=O)N1CCC[C@H]1C(=O)CN[C@@H](Cc1ccccc1)C(=O)N1CCC[C@H]1C(=O)N[C@@H](CCC(=O)O)C(=O)N1CCC[C@H]1C(=O)N[C@@H](CCC(=O)O)C(=O)N[C@H]1CCCCNC(=O)COCCOCCNC(=O)CCOCCOCCOCCOCCOCCCC(=O)NCCOCCOCC(=O)NCCCC[C@@H](C(=O)N2CCC[C@H]2C(=O)N[C@@H](Cc2ccc(O)cc2)C(=O)O)NC(=O)[C@H](CCC(=O)O)NC(=O)[C@@H]2CCCN2C(=O)[C@H](CCC(=O)O)NC(=O)[C@@H]2CCCN2C(=O)[C@H](Cc2ccc(O)cc2)NC(=O)[C@@H]2CCCN2C1=O` (H-[N(prolylmethyl)Phe]([Gln-Leu-Glu-Leu-5FAM])PEPEKPYPEPEKPY-OH; linker 6-13 via X1), the IC50 in experiment [1] was 300 nM. Also, the Activity result with T-cell is “Dose-dependent effect”. For the same compound, in the experiment filed under Homo sapiens, the result was Active.
For `CC(=O)N[C@H]1CCCCNC(=O)CCOCCOCCOCCOCCOCCOCCOCCOCCOCCOCCOCCC(=O)NCCCC[C@@H](C(=O)N[C@@H](CCC(=O)O)C(=O)N[C@@H](CC(C)C)C(=O)N2CCC[C@H]2C(=O)N[C@@H](Cc2ccc(O)cc2)C(=O)O)NC(=O)[C@H](CCC(=O)O)NC(=O)[C@@H]2CCCN2C(=O)[C@H](Cc2ccccc2)NC(=O)[C@@H]2CCCN2C(=O)[C@H](CCC(N)=O)NC1=O` (Ac-KQPFPEKELPY-OH; linker 1-7 via X2), the IC50 in experiment [1] was 800 nM. In the experiment with T-cell, the Activity result is “Dose-dependent effect”.
In turn, `CC(C)C[C@@H]1NC(=O)CNC(=O)CNC(=O)CNC(=O)CNC(=O)[C@H](N)CSSC[C@H](C(=O)O)NC(=O)CNC(=O)CNC(=O)[C@H](Cc2ccc(O)cc2)NC(=O)[C@@H]2CCCN2C(=O)[C@H](CC(C)C)NC(=O)[C@H](CCC(=O)O)NC(=O)[C@@H]2CCCN2C(=O)[C@H](CCC(N)=O)NC(=O)[C@@H]2CCCN2C(=O)[C@H](Cc2ccccc2)NC(=O)[C@@H]2CCCN2C(=O)[C@H](CCC(N)=O)NC1=O` returned an IC50 in experiment [1] of 3100 nM. For the same compound, the Activity result with T-cell was “Dose-dependent effect”.
Compound `CC(C)C[C@H](NC(=O)c1ccc2c(c1)C(=O)OC21c2ccc(O)cc2Oc2cc(O)ccc21)C(=O)N[C@@H](CCC(=O)O)C(=O)N[C@@H](CC(C)C)C(=O)N[C@@H](CCC(N)=O)C(=O)N1CCC[C@H]1C(=O)CN[C@@H](Cc1ccccc1)C(=O)N1CCC[C@H]1C(=O)N[C@@H](CCC(=O)O)C(=O)N1CCC[C@H]1C(=O)N[C@@H](CCC(=O)O)C(=O)N[C@H]1CCCCNC(=O)CCOCCOCCOCCOCCOCCC(=O)CNCCCC[C@@H](C(=O)N2CCC[C@H]2C(=O)N[C@@H](Cc2ccc(O)cc2)C(=O)O)NC(=O)[C@H](CCC(=O)O)NC(=O)[C@@H]2CCCN2C(=O)[C@H](CCC(=O)O)NC(=O)[C@@H]2CCCN2C(=O)[C@H](Cc2ccc(O)cc2)NC(=O)[C@@H]2CCCN2C1=O` gave an IC50 in experiment [1] of 200 nM. The Activity entry in the experiment with T-cell is “Dose-dependent effect”. Moreover, the result in the experiment listed under Homo sapiens was Active.
The compound `CC(C)C[C@@H]1NC(=O)CNC(=O)CNC(=O)CNC(=O)CNC(=O)CNC(=O)CNC(=O)[C@H](N)CSSC[C@H](C(=O)O)NC(=O)CNC(=O)CNC(=O)[C@H](Cc2ccc(O)cc2)NC(=O)[C@H]2CCCN2C(=O)[C@H](CC(C)C)NC(=O)[C@H](CCC(=O)O)NC(=O)[C@@H]2CCCN2C(=O)[C@H](CCC(N)=O)NC(=O)[C@@H]2CCCN2C(=O)[C@H](Cc2ccccc2)NC(=O)[C@@H]2CCCN2C(=O)[C@H](CCC(N)=O)NC1=O` showed a 50% inhibitory concentration (IC50) in experiment [1] of 4200 nM. In the experiment with T-cell, the Activity result was “Dose-dependent effect”.
As to `CC(C)C[C@@H]1NC(=O)CNC(=O)CNC(=O)[C@H](N)CSSC[C@H](C(=O)O)NC(=O)CNC(=O)CNC(=O)[C@H](Cc2ccc(O)cc2)NC(=O)[C@@H]2CCCN2C(=O)[C@H](CC(C)C)NC(=O)[C@H](CCC(=O)O)NC(=O)[C@@H]2CCCN2C(=O)[C@H](CCC(N)=O)NC(=O)[C@@H]2CCCN2C(=O)[C@H](Cc2ccccc2)NC(=O)[C@@H]2CCCN2C(=O)[C@H](CCC(N)=O)NC1=O`, in experiment [1], the IC50 came to 2000 nM. Also, the Activity entry in the experiment on T-cell is “Dose-dependent effect”.
In experiment [1], `CC(=O)N[C@H]1CCCCNC(=O)CCOCCOCCOCCOCCOCCOCCOCCC(=O)NCCCC[C@@H](C(=O)N[C@@H](CCC(=O)O)C(=O)N[C@@H](CC(C)C)C(=O)N2CCC[C@H]2C(=O)N[C@@H](Cc2ccc(O)cc2)C(=O)O)NC(=O)[C@H](CCC(=O)O)NC(=O)[C@@H]2CCCN2C(=O)[C@H](Cc2ccccc2)NC(=O)[C@@H]2CCCN2C(=O)[C@H](CCC(N)=O)NC1=O` (Ac-KQPFPEKELPY-OH; linker 1-7 via X3) showed an IC50 of 600 nM. In the experiment on T-cell, the Activity entry is “Dose-dependent effect”.
